Test results published in article PMC7286548 (Cell chemical biology, 2020).

Legend:
PI5P4Kα [1] = biological target: T1, PI5P4Kα (Homo sapiens, UniProt P48426); test: Radiometric TLC kinase assay; type: biochemical
T1 sequence (P48426 1-406): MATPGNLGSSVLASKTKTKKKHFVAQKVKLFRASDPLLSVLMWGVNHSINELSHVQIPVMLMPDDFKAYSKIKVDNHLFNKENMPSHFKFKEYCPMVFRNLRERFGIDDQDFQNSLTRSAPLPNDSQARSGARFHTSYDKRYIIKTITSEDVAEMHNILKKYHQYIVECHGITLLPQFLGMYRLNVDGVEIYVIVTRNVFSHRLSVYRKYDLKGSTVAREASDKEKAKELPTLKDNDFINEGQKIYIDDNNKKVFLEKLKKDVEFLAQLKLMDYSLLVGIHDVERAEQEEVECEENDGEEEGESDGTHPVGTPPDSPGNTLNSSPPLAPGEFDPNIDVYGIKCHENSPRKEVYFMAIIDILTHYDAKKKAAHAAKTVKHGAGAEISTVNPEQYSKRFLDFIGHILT
How it was run: (§1)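 Purified PI5P4K (0.1 μg) was preincubated with DMSO or test compound at various concentrations in 50 mM HEPES pH 7.4, 10 mM MgCl2. Sonicated lipid substrate, 10 μM unlabeled ATP and [γ-32P]ATP were then added. Reaction ran 10 min at room temperature. Radiolabeled PI(4,5)P2 product was quantified by phosphorimager.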

PI5P4Kβ [2] = biological target: T2, PI5P4Kβ (Homo sapiens, UniProt P78356); test: Radiometric TLC kinase assay; type: biochemical
T2 sequence (P78356 1-416): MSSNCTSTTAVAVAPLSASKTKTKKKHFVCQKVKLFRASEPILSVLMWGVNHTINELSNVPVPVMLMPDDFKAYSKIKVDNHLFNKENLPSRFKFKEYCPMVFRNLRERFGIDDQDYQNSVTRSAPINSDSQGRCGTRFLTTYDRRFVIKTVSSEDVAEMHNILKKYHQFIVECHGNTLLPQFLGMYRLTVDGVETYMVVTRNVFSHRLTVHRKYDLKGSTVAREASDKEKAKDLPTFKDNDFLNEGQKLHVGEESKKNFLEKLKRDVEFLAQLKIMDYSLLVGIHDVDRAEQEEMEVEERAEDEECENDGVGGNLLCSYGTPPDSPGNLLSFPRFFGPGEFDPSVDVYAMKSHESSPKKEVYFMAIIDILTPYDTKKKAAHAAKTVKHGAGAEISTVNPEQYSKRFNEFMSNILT
How it was run: as §1

PI5P4Kγ = biological target: T3, PI5P4Kγ (Homo sapiens, UniProt Q8TBX8); test: Radiometric TLC kinase assay; type: biochemical; conditions: Fig. S1B-C
T3 sequence (Q8TBX8 1-421): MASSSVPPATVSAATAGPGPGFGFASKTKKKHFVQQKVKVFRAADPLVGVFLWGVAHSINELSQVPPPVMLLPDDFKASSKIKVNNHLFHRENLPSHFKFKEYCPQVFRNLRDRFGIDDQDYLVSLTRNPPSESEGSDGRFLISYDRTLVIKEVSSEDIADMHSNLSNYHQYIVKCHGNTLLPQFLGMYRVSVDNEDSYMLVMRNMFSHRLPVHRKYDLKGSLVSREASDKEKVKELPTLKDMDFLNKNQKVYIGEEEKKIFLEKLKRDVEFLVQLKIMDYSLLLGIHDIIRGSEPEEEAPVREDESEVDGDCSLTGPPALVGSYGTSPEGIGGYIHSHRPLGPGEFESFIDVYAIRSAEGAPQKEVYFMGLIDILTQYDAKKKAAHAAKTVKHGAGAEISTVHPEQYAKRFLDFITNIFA

PI5P4Kα [3] = biological target: T1, PI5P4Kα; test: Intact electrospray MS covalent labeling; type: binding; conditions: within 2 h; 5 μM inhibitor, 37°C
How it was run: (§2)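 Intact mass read by LC-ESI-MS on reversed phase. Modified site mapped by TCEP (10 mM final) reduction, iodoacetamide (22.5 mM final) alkylation, Asp-N or Glu-C digestion overnight at 37°C, then nanoLC-MS.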

PI4P5Kγ = PI4P5Kγ (Homo sapiens, UniProt O60331); test: Lipid kinase off-target inhibition assay; type: biochemical; conditions: Fig. S3C
PI4P5Kγ, sequence (O60331 whole entry): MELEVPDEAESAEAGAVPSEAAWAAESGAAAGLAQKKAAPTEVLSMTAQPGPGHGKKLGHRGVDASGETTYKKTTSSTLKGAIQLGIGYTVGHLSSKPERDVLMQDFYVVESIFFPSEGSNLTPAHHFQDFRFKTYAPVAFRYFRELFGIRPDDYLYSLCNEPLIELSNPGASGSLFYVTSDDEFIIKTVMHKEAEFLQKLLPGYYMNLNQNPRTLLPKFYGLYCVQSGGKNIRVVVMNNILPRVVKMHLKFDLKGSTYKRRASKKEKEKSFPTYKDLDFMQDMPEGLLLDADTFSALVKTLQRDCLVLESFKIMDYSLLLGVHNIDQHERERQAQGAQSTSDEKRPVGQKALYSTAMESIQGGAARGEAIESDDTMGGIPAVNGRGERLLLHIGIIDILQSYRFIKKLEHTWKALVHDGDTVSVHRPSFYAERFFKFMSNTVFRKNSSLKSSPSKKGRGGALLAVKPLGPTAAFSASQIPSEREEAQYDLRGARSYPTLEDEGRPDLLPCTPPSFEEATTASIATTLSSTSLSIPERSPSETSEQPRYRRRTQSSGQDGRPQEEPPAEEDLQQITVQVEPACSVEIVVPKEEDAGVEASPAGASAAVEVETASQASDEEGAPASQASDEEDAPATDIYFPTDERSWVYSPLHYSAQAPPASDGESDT

PI4P5Kβ = PI4P5Kβ (Homo sapiens, UniProt O14986); test: Lipid kinase off-target inhibition assay; type: biochemical; conditions: Fig. S3C
PI4P5Kβ, sequence (O14986 whole entry): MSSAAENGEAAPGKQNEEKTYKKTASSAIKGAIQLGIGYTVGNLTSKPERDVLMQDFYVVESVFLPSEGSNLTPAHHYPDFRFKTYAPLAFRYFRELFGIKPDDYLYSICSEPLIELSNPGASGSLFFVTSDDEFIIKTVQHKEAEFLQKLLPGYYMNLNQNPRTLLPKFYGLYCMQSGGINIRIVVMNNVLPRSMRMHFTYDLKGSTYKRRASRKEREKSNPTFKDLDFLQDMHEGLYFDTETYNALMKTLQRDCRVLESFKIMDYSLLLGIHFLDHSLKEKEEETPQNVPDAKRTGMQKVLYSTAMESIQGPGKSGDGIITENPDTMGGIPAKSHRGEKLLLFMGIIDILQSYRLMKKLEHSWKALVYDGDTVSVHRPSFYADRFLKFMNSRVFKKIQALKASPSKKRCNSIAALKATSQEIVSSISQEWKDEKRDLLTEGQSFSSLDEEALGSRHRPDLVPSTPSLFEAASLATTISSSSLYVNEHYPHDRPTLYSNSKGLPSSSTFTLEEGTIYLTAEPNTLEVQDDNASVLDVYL

PI4P5Kα = PI4P5Kα (Homo sapiens, UniProt Q99755); test: Lipid kinase off-target inhibition assay; type: biochemical; conditions: Fig. S3C
PI4P5Kα, sequence (Q99755 whole entry): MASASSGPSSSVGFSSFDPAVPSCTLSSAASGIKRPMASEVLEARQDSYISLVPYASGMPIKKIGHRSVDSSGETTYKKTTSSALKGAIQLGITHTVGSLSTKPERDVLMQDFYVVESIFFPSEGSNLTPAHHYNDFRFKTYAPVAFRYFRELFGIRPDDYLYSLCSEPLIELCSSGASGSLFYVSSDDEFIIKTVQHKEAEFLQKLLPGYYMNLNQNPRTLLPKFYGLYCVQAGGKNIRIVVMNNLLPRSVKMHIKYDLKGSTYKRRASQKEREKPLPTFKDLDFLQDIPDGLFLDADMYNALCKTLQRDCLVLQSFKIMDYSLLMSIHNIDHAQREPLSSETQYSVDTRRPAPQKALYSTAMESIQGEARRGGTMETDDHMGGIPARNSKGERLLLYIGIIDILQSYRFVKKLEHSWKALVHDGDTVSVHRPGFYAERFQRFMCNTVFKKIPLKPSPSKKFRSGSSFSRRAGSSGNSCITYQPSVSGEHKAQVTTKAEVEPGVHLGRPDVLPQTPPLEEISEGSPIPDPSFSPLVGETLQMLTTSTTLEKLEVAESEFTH

AML/ALL cell lines = test: 72 h Cell-Titer Glo proliferation assay; type: cell-based; conditions: all six AML/ALL cell lines
How it was run: (§3)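 Cells plated in 96- or 384-well format and treated with test compound over a concentration range for 72h. Viability read by CellTiter-Glo luminescence. Leukemia lines cultured per ATCC/DSMZ recommendations in 5% CO2. K562 and KU812F came from an outside lab.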

K562 and KU812F = test: Proliferation of BCR-ABL translocation containing cell lines; type: cell-based; conditions: Fig. S4C
How it was run: as §3

PIKfyve [4] = biological target: T4, PIKfyve (Homo sapiens, UniProt Q9Y2I7); test: Fixed time-point ADP-Glo assay; type: biochemical
T4 sequence (Q9Y2I7 whole entry): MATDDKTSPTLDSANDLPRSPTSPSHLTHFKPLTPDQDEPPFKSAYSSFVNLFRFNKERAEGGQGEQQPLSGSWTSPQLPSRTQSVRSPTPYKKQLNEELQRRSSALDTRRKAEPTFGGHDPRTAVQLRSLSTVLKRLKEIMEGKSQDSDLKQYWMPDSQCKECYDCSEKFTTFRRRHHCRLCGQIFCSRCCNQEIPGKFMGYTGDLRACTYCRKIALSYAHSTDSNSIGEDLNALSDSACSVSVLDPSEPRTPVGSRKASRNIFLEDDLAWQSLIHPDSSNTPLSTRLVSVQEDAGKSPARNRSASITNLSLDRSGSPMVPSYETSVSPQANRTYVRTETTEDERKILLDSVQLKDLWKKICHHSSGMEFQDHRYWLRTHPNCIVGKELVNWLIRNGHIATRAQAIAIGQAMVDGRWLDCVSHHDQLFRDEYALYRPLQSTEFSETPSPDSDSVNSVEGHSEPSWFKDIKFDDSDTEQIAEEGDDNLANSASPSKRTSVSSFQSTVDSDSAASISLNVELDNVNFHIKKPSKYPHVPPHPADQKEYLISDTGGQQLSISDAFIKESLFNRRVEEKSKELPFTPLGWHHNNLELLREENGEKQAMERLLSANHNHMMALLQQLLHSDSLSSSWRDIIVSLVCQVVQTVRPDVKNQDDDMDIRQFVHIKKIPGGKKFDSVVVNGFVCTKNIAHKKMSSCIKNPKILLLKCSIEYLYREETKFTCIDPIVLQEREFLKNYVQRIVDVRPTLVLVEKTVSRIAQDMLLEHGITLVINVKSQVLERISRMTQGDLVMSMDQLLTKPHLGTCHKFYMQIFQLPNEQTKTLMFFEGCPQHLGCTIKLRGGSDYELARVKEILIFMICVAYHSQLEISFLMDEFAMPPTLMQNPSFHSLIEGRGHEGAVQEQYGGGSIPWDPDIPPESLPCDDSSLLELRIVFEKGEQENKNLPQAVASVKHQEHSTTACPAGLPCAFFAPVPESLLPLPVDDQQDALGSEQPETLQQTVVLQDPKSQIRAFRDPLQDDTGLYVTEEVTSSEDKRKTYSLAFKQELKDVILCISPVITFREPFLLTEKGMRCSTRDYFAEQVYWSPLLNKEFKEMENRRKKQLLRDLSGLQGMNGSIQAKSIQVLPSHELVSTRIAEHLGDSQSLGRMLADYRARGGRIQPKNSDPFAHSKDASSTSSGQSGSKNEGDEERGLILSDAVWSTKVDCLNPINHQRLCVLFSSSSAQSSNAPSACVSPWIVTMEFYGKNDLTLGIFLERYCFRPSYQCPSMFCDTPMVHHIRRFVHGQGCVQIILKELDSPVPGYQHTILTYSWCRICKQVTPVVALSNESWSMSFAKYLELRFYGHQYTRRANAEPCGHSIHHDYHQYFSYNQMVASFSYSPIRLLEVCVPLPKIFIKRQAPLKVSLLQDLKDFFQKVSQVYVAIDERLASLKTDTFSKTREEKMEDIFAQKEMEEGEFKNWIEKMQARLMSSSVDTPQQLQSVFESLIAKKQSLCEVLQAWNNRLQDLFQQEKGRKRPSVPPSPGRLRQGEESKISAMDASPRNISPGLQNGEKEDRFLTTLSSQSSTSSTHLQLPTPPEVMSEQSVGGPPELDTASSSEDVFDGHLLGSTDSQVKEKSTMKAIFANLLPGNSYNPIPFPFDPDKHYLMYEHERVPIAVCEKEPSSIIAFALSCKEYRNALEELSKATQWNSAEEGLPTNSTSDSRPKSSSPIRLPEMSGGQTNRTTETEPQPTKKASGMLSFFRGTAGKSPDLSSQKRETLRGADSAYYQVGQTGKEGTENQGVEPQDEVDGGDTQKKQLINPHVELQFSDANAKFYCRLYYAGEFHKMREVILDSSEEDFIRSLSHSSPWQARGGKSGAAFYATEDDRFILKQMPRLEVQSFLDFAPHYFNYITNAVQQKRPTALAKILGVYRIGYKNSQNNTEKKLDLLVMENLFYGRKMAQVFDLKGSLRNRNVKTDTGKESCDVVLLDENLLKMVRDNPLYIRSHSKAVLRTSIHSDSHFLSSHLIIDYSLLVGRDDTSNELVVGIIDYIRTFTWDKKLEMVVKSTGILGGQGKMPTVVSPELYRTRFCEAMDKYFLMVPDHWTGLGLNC

HeLa cells [5] = test: TFEB nuclear localization immunofluorescence; type: cell-based; conditions: 0.25-1.0 μM overnight
PI5P4Kβ [6] = biological target: T2, PI5P4Kβ; test: Intact electrospray MS covalent labeling; type: binding; conditions: within 2 h; 5 μM inhibitor, 37°C
How it was run: as §2

[7] = biological target: top off-targets except for BRK and ABL1; test: Z'LYTE kinase assay; type: biochemical; conditions: Fig. S4A
How it was run: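 ATP at apparent Km. Kinases tested were TYK2, RPS6KA4 (MSK2), CSNK2A2 (CK2α2), KIT and PDGFRB.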

PI5P4K = test: Competitive streptavidin pulldown after pre-treating HEK293T cells; type: cell-based
How it was run: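 HEK293T cells grown to 90–95% confluence were pretreated 6h with DMSO or varying test compound concentrations, then washed twice in cold PBS. Lysis on ice 60 min with protease inhibitors, cleared 20,000 × g 15 min at 4°C, protein-equalized by BCA. Lysates were rotated overnight at 4°C with 1 μM biotinylated probe, then 2h at RT, then on streptavidin resin 2h at 4°C. Beads washed ×5, boiled in LDS 95°C 10 min, immunoblotted.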

PIKfyve [8] = biological target: T4, PIKfyve; test: DiscoverX KINOMEScan; type: binding
PIKfyve [9] = test: Vacuolar enlargement assay in Vero cells; type: cell-based
HeLa cells [10] = test: RFP-GFP-LC3B tandem sensor autophagy flux assay; type: cell-based; conditions: 1 μM, 16 hours
How it was run: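 HeLa cells (DMEM, 10% FBS) on coverslip-bottomed dishes were transduced with 40 particles/cell of the RFP-GFP-LC3B tandem sensor and cultured 16–24h. They were then exposed to DMSO, 50 μM chloroquine or 1 μM test compound for 16h. Live imaging at 37°C in phenol red-free DMEM by spinning-disk confocal microscopy.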

CN(C)C/C=C/C(=O)Nc1cccc(C(=O)Nc2ccc(Nc3nccc(-c4cccnc4)n3)cc2)c1 [JNK-IN-7, reference compound]
inhibition of kinase activity (in words) (PI5P4Kα [1]; Fig. S1B-C): inhibit
inhibition of kinase activity (in words) (PI5P4Kβ [2]; Fig. S1B-C): inhibit
inhibition of kinase activity (in words) (PI5P4Kγ): inhibit

CN(C)C/C=C/C(=O)Nc1ccc(C(=O)Nc2cccc(Nc3cc(-c4c[nH]c5ccccc45)ncn3)c2)cc1 [THZ-P1-2]
covalent labeling (PI5P4Kα [3]): 100%
IC50 (in words) (PI4P5Kγ): low micromolar
IC50 (in words) (PI4P5Kβ): low micromolar
IC50 (in words) (PI4P5Kα): low micromolar
inhibition of PI-4,5-P2 formation (PI5P4Kα [1]; 0.7 μM): approximately 75%
inhibition of PI-4,5-P2 formation (PI5P4Kβ [2]; 0.7 μM): ~50%
anti-proliferative IC50 (in words) (AML/ALL cell lines): low micromolar range
potency at killing cells versus imatinib, nilotinib and dasatinib (in words) (K562 and KU812F): markedly less potent
IC50 (PIKfyve [4]): 0.04 µM
nuclear TFEB accumulation (in words) (HeLa cells [5]): increase
covalent labeling (PI5P4Kβ [6]): 100%
IC50 (in words) [7]: micromolar range
earliest time of on-target engagement in washout pulldown (PI5P4K; 1 μM compound treatment, washout at 2 and 4 hours): 2 h
competition of pulldown by 1 μM dtb-THZ-P1-2 (in words) (PI5P4K; pre-treatment of HEK293T cells): compete and block pulldown
% DMSO control (PIKfyve [8]): 6.4 % DMSO control
inhibition of PIKfyve in cells (in words) (PIKfyve [9]; 1 μM): failed to show inhibition
GFP signal of RFP-GFP-LC3B sensor (in words) (HeLa cells [10]): marked increase
RFP signal of RFP-GFP-LC3B sensor (in words) (HeLa cells [10]): moderate increase

Cc1cccc(/C=N/Nc2cc(N3CCOCC3)nc(OCCc3ccccn3)n2)c1 [apilimod, reference compound]
concentration causing substantial vacuolar enlargement (PIKfyve [9]; positive control): 10 nM
